Assay outcomes: PubChem BioAssay, The Scripps Research Institute Molecular Screening Center
Sampled rows, rich in hits. Any-hit rate of the full collection: about 2.9%.
CHO-K1 Ca antag – M1 antagonist counterscreen hit in parental CHO-K1 cells. AID 602250. ATP-induced calcium, Fluo-8 fluorescence. inhibition, % at 3 µM. hit rate 0.6% among 360,000;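 active = inhibition above a per-plate cutoff, the plate's mean sample inhibition plus 3 SD, cut at about 24% in these data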
CHO parental Ca – signal in parental CHO cells, OX1R antagonist counter-screen. hit rate 0.63% among 330,000. inhibition, % at 5.6 µM. AID 463079. parental CHO-K1, ATP-induced calcium, Fluo-8 fluorescence;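 active = inhibition above that plate's mean sample inhibition plus 3 SD, cut at about 26% in these data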
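Assay system: untransfected parental CHO cell line. Also added: ATP agonist challenge. Dosing: one dose, 5.6 µM nominal. Measured by: Fluo-8 fluorescence. Read-out: % inhibition. Benchmarks: ATP wells versus no-ATP DMSO wells. Repeats: no replicates.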
OX1R antag-1 – OX1R (human) antagonism | hit rate 1.8% among 330,000 | AID 485270 | O43613 | inhibition, % at 6.6 µM | OX1R-expressing cells, FRET antagonist read-out; in the data active = inhibition mostly above about 38%, no sharp cut-off; inactive = mostly below about 40%
Target sequence (O43613 whole entry, looked up): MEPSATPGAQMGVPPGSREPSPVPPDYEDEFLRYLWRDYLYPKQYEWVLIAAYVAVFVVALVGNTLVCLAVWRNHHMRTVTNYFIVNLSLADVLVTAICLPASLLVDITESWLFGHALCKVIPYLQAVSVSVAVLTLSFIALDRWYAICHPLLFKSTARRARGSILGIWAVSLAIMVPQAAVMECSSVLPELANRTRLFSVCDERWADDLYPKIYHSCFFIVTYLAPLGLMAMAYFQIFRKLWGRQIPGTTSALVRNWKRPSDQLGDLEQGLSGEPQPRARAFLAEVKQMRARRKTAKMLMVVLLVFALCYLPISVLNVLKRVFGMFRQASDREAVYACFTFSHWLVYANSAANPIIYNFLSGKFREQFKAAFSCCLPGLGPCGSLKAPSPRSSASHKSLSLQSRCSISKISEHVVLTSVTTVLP
CHO-K1 Ca ag – counter-screen for M1 agonists: effect in parental CHO-K1 cells; Fluo-8 calcium fluorescence; scaled to maximal ATP response, vehicle zero; activation, % at 3 µM; hit rate 0.48% among 360,000; AID 602248; in the data active = activation above about 15%;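 note: untransfected CHO-K1 host cells lacking M1 receptor as counterscreen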
OX1R antag-2 – human HCRTR1 antagonism; O43613; CHO/OX1R cells, Fluo-8 calcium fluorescence, orexin A; inhibition, % at 5 µM; hit rate 0.43% among 330,000; AID 434989;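 active = inhibition above its plate's threshold, mean inhibition of all tested compounds on the plate plus 3 SD, cut at about 37% in these data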
CHO-K1 Ca PAM – M1 PAM counterscreen hit in parental CHO-K1 cells; ATP EC20, Fluo-8 calcium fluorescence; 0% at ATP EC20, 100% at ATP max; activation, % at 3 µM; hit rate 0.02% among 360,000;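 active = activation above the run cutoff, the mean activation of all test compounds plus 3 SD, cut at about 40% in these data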;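 note: peak over basal fluorescence ratio in a 140 s read after ATP addition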
A number is an active result; 0 = inactive; - = no result given.

SMILES | CHO-K1 Ca antag | CHO parental Ca | OX1R antag-1 | CHO-K1 Ca ag | OX1R antag-2 | CHO-K1 Ca PAM
CCOC(=O)CCNCc1ccc(F)cc1 | 0 | 0 | 0 | 0 | 0 | 0
O=C(C1CCC(CNS(=O)(=O)c2cccc3nsnc23)CC1)N1CC=C(c2ccccc2)CC1 (stereo not drawn) | 26 | 0 | 0 | 0 | 0 | 0
C[C@H](NC(=O)c1ccc(Cl)cc1)C(=O)NNC(=O)c1cccs1 | 0 | 0 | 0 | 0 | 0 | 0
Cc1ccc(/C=C/C(=O)Nc2ccc(S(=O)(=O)Nc3onc(C)c3C)cc2)cc1 | 0 | 0 | 0 | 0 | 0 | 0
CCCCCc1cccnc1 | 0 | 0 | 0 | 0 | 0 | 0
CCCCNC(=O)C1CCCN1S(=O)(=O)c1cccc2nsnc12 (stereo not drawn) | 0 | 0 | 0 | 0 | 0 | 0
O=C(CCn1c(=O)oc2ccc(Cl)cc21)N1CCN(Cc2ccccc2)CC1 | 0 | 0 | 0 | 0 | 0 | 0
Cc1ccc(CC(=O)Nc2ccncc2)cc1 | 36 | 0 | 0 | 0 | 0 | 0
CCOC(=O)c1sc(N)c(C#N)c1CSc1nc2ccc(C)cc2[nH]1 | 0 | 0 | 0 | 0 | 0 | 0
NC(=O)C(=O)N/N=C/c1c2ccccc2cc2ccccc12 | 0 | 0 | 82.0 | 0 | 0 | 0
Fc1ccc(CNc2ncnc3cc(Cl)ccc23)cc1 | 0 | 0 | 0 | 16 | 0 | 0
O=C(CSc1nnc(COc2ccc(Cl)cc2)o1)NC1CC2CCC1C2 (stereo not drawn) | 0 | 0 | 0 | 0 | 0 | 0
COc1cccc2c(=O)cc(C)n(CC(=O)Nc3ccc(C)c(C)c3)c12 | 0 | 47.4 | 49.3 | 0 | 0 | 0
Cc1cccc(-c2cc(=O)c(C(=O)O)cn2-c2ccc(F)cc2F)c1 | 0 | 0 | 58 | 0 | 0 | 0
COc1ccc(-n2c(COc3cccc4ccccc34)nnc2SC(C)C(=O)O)cc1 (stereo not drawn) | 31.6 | 0 | 0 | 0 | 0 | 0
COC(=O)c1ccc(Oc2nc(Nc3ccc(C)c(C)c3)nc(N(C)C)n2)cc1 | 0 | 0 | 38.5 | 0 | 0 | 0
C[C@H](NC(=O)N1CCC(Cc2ccccc2)CC1)C(=O)O | 0 | 0 | 0 | 0 | 0 | 0
COc1ccc(CNC(=O)CN(Cc2ccco2)C(=O)CCC(=O)Nc2ccccn2)cc1 | 0 | 0 | 0 | 0 | 0 | 0
CC(=O)Nc1cccc(NC(=O)CSc2ncc(-c3ccccc3)[nH]2)c1 | 0 | 0 | 53.3 | 0 | 0 | 0
C/C(O)=c1/cnc2nc3ccccc3n2c1=O | 0 | 0 | 0 | 0 | 0 | 0
Cc1ccc(S(=O)(=O)NC(=O)Nc2ccc(N(C)C)cc2)cc1 | 0 | 0 | 51 | 0 | 0 | 0
CC(=O)Nc1ccc(S(=O)(=O)N2CCC(c3nc4c(nnn4Cc4ccccc4Cl)c(=O)[nH]3)CC2)cc1 | 0 | 0 | 0 | 0 | 0 | 0
CC1Cc2cc(S(=O)(=O)N3CCCCC3C)ccc2N1C(=O)C1CCC1 (stereo not drawn) | 0 | 0 | 0 | 0 | 0 | 0
COc1ccc(NC(=O)c2cc(C3CCCCN3S(=O)(=O)c3ccccc3)on2)c(C)c1 (stereo not drawn) | 0 | - | - | 0 | - | 0
COc1ccccc1NC(=O)c1nn(-c2ccccc2)ccc1=O | 0 | 0 | 71.0 | 0 | 0 | 0
SMILES | CHO-K1 Ca antag | CHO parental Ca | OX1R antag-1 | CHO-K1 Ca ag | OX1R antag-2 | CHO-K1 Ca PAM
CCCn1c(=O)c(C(=O)NNC(=O)c2ccccc2Cl)c(O)c2ccccc21 | 0 | 0 | 0 | 21.0 | 0 | 0
O=C(Nc1ccccc1Cl)c1cc[n+](Cc2ccc([N+](=O)[O-])cc2)cc1 | 0 | 0 | 40.0 | 0 | 0 | 0
Nc1nc(Cl)cc(N2CCC(c3cc(-c4ccc(Cl)cc4Cl)n[nH]3)CC2)n1 | 0 | 32 | 0 | 0 | 0 | 0
CCCc1cc(C(=O)N2CCCC(C(=O)c3ccc(Cl)cc3)C2)n(C)n1 (stereo not drawn) | 0 | 0 | 0 | 0 | 0 | 0
COc1cc2c(C#CCCO)c(-c3ccsc3)oc(=O)c2cc1OC | 0 | 0 | 61 | 0 | 0 | 0
COc1ccc(N2CCN(C(=O)CSc3nnc(C)c(=O)[nH]3)CC2)cc1 | 0 | 36.7 | 0 | 0 | 0 | 0
CC(C)c1ccc(OCC(=O)NCc2ccccc2)cc1 | 0 | 0 | 0 | 0 | 0 | 0
